Laboratory results published in PubChem BioAssay.
Unmarked numbers belong to inactive results. Inconclusive results are not listed. Active and inactive are the calls of the source.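 Rule for the calls, unless noted: active = RAM network inhibition above 8.4% in each of two replicates, 3 SD over the compound average; inconclusive = above 8.4% inhibition in only one replicate; inactive = 8.4% inhibition or less in each replicate.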

Key:
[1] = OD615 S. cerevisiae growth inhibition, permissive medium, pilot counter-assay, permissive growth control for S. cerevisiae lifespan shortening project (AID 705;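 active = growth inhibition above 25% in both replicates, a cutoff set 3 SD above the mean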); settings: OD615, 24 h, at 10 µM, active compounds read high
In short: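 System: S. cerevisiae with engineered DeaD lifespan system. Medium: SC raffinose/galactose permissive medium. Doses: single compound dose of 10 µM, 0.25% DMSO final. Schedule: 24 h exposure, 30 °C. Measured by: OD615 turbidity read. Read-out: growth inhibition.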

[2] = Restrictive medium S. cerevisiae growth inhibition, OD615, pilot screen of yeast lifespan reduction project, restrictive growth control (AID 706;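 active = growth inhibition above a set limit, 3 SD over mean compound inhibition, in both replicates, cut at about 43% in these data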;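 note: modified DeaD lifespan yeast strain shifted to restrictive glucose medium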); settings: OD615, 48 h, at 10 µM, active compounds read high
In short: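 Assay system – genetically modified Saccharomyces cerevisiae, DeaD replicative lifespan assay strain · Medium – CSMM-D glucose medium · Doses – 10 µM compound, 0.25% DMSO · Times – 4 h pre-incubation, 48 h exposure at 30 °C · Signal – optical density at 615 nm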

[3] = viability gain of MRP-1-high H69AR cells under doxorubicin, pilot screen, MRP-1 activator project, CellTiter-Glo, duplicate (AID 807;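 active = viability increase at or above a cutoff of the median across tested compounds plus 3 SD, cut at about 8.5% in these data, passing the limit was not always enough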;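 note: compound pretreatment 18-22 h then 72 h combined with doxorubicin; 0% = doxorubicin alone and 100% = vehicle without doxorubicin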); settings: H69AR viability with doxorubicin, CellTiter-Glo luminescence; at 10 µM; active compounds read high
[4] = growth suppression of beta-catenin knockout HCT116, pilot screen, human colon tumor cells (AID 823;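 active = cell viability at or below a set limit in both duplicate runs, the limit being the all-compound median minus 4 SD, cut at about 23% in these data, passing the limit was not always enough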;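 note: 0% = wells killed by 20 µM Hyamine and 100% = untreated DMSO cell wells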); settings: CellTiter-Glo, 60 h, at 10 µM, active compounds read low
[5] = growth suppression of PTEN-deleted HCT116, pilot screen, cell-based, HCT116 clonal line, CellTiter-Glo (AID 824;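 active = viability at or below 27.92% in each of two runs, the all-compound median minus 4 SD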;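 note: 0% = 20 µM Hyamine control and 100% = vehicle cell control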); settings: 60 h, at 10 µM, active compounds read low
[6] = inhibitors of the yeast RAM network, pilot screen, dse1pr::URA3 reporter, 5-FOA selection (AID 869;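 active = inhibition over a set limit, the all-compound mean plus 3 SD, in both replicate runs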;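 note: 0% = DMSO wells with no growth and 100% = 10 µM 1-NA-PP1 with full growth; RAM network block rescues cells from 5-FOA so hits raise OD615 growth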); settings: S. cerevisiae dse1pr::URA3 5-FOA growth, OD615, 2 d; at 10 µM; active compounds read high; strain carries analog-sensitive mutant Cbk1 kinase
[7] = RAM signaling pathway blockade in yeast – S. cerevisiae, Pdr1DBD-CYC8 efflux-inhibited sensitized strain, primary screen (AID 1298);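 note: 0% = DMSO untreated cells without growth and 100% = 10 µM 1-NA-PP1 full growth; higher means more yeast growth rescued from 5-FOA killing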; settings: S. cerevisiae cbk1-as DSE1-URA3 strain, 5-FOA growth OD615, 2 d; at 50 µM; active compounds read high

| SMILES | growth inhibition [1] [%] | growth inhibition [2] [%] | viability increase [3] [%] | viability [4] | viability [5] | inhibition [6] [%] | RAM network inhibition [7] [%] |
| --- | --- | --- | --- | --- | --- | --- | --- |
| Nc1c(C(=O)CCC(=O)O)oc2ccc(Cl)cc12 | 5.78 | -0.24 | -2.01 | 100% | 99.4% | 0.635 | 5.46 |
| CC1Cc2nc(SCC(=O)Nc3nccs3)n(Cc3ccccc3)c(=O)c2S1 (stereo unspecified) | 4.49 | 8.66 | -2.23 | 94.8% | 88.4% | 2.21 | 3.83 |
| CCOC(=O)c1csc(NC(=O)c2ccccc2)n1 | -6.33 | 0.485 | 4.7 | 101% | 99.7% | 0.115 | -2.57 |
| CCOC(=O)c1ccc(NC(=O)CCC(=O)OC)cc1 | 5.7 | -1.83 | -1.2 | 96.8% | 98.3% | 1.98 | 3.41 |
| CCOc1ccc(N(CC(=O)Nc2ccccc2C)S(=O)(=O)c2c(C)noc2C)cc1 | 10.9 | 4.1 | -5.61 | 15.9% (active) | 18.1% (active) | 2.38 | -0.84 |
| CCOc1ccc(N(CC(=O)Nc2nccs2)S(=O)(=O)c2c(C)noc2C)cc1 | -3.78 | 5.32 | -1.1 | 97.5% | 89.1% | 1.25 | 8.94 |
| O=C(NCCN1CCOCC1)c1ccc2c(c1)ncn2C1CCCC1 | -10 | 5.44 | -0.55 | 106% | 105% | 1.44 | 4.43 |
| Cc1cc(NC(=O)CSc2c(C)[nH]c3ccccc23)no1 | -11.4 | -4.25 | -1.25 | 104% | 89.4% | 0.94 | 4.64 |
| CCOC(=O)c1ccccc1Nc1cc(C)nc2nc(C)nn12 | -4.38 | 9.16 | -5.14 | 97.6% | 93% | 1.52 | 1.2 |
| CC(=O)CCc1c(C)c2cccc(C)c2[nH]c1=O | 1.6 | 1.5 | -3.1 | 93.4% | 96.5% | 2.75 | 3.81 |
| CC(C)C12CN3CC(C(C)C)(CN(C1)C3c1ccccc1)C2O (stereo unspecified) | 6 | 2.74 | -1.42 | 96.2% | 93.6% | 1.8 | 3.93 |
| O=C(O)CN(Cc1ccco1)S(=O)(=O)c1ccccc1 | -15.2 | -13 | -1.97 | 95.7% | 98.3% | 2.67 | 2.35 |
| CC1CCCC(C)N1CCCNC(=O)Cn1cc2c(n1)CCCC2 (stereo unspecified) | 9.32 | 6.46 | -1.41 | 95.7% | 92.5% | -0.06 | 6.61 |
| COc1ccccc1C(=O)Nc1nnc(-c2ccc3c(c2)CCCC3)o1 | -10.5 | 7.12 | -0.59 | 90.2% | 85.1% | 0.08 | -0.58 |
| COc1ccc(S(=O)(=O)Cc2ccc(C(=O)NC(C)C)o2)cc1 | -1.35 | 0.215 | 1.22 | 108% | 99.6% | -0.2 | 1.2 |
| O=C(CNC(=O)c1cnccn1)Nc1ccc(F)c(F)c1F | -8.69 | 2.7 | 1.31 | 99.9% | 92.8% | 2.68 | 7.87 |
| CCCCn1c(CNC(=O)c2cccs2)nc2ccccc21 | -5.02 | -5.51 | -3.7 | 101% | 94.5% | -0.215 | -1.56 |

| SMILES | growth inhibition [1] [%] | growth inhibition [2] [%] | viability increase [3] [%] | viability [4] | viability [5] | inhibition [6] [%] | RAM network inhibition [7] [%] |
| --- | --- | --- | --- | --- | --- | --- | --- |
| O=C(CN1CCN(Cc2ccc(Cl)cc2)C1=O)NCCN1CCCC1 | 1.2 | 9.72 | -0.85 | 107% | 96.7% | 1.54 | 1.2 |
| O=C(Nc1ccccc1C(=O)N1CCN(Cc2ccccc2)CC1)c1ccccn1 | -4.94 | -10.1 | -2.39 | 93.3% | 96.2% | -0.045 | 6.33 |
| Cc1nn(C(=O)c2cccs2)c(N)c1-c1ccccc1 | 2.29 | 5.9 | 0.4 | 84.4% | 96% | 0.035 | 2.36 |
| CCOC(=O)c1oc2cc(O)c(CC)cc2c(=O)c1-c1ccc2c(c1)OCCO2 | -22.8 | -16.3 | -2.23 | 101% | 91.7% | 3 | 5.4 |
| Cn1c(Cn2c(=O)sc3ccccc32)nnc1SCC(=O)N1CCCc2ccccc21 | -4.97 | 0.455 | -3.71 | 96.5% | 95.1% | 1.82 | 6.16 |
| Cc1ccc(S(=O)(=O)N(C)Cc2nc(-c3ccc(Br)cc3)no2)cc1 | -3.27 | -0.88 | 0.27 | 89.5% | 87.8% | 2.72 | 3.02 |
| Cc1ccccc1-c1nnc(-c2ccccc2)o1 | -0.03 | -4.75 | -4.15 | 80.9% | 83.1% | 1.82 | 0.2 |
| CC1CCN(c2nc3c(c(=O)n(C)c(=O)n3C)n2CCSc2ncccn2)CC1 | -3.47 | -3.19 | -0.04 | 99.1% | 96.3% | 1.61 | 2.44 |
| COC(=O)CCS(=O)(=O)c1cc(Cl)ccc1Cl | -5.18 | 7.17 | -1.81 | 95.4% | 94.9% | -1.08 | 1.34 |
| CCN1CCN(C(=O)Nc2ccc(Cc3ccc(NC(=O)N4CCN(CC)CC4)cc3)cc2)CC1 | -9.89 | -9.14 | -2.42 | 78.3% | 86.7% | 1.72 | 2.65 |
| CCCCNC(=O)CC1Nc2ccccc2NC1=O (stereo unspecified) | 5.04 | 4.59 | -2.91 | 113% | 93% | 0.83 | 5.83 |
| COc1ccc(C2N(c3cc(Cl)ccc3OC)C(=O)C3CCCN32)cc1OC (stereo unspecified) | -8.95 | -8.17 | -1.86 | 106% | 95.9% | 1.02 | 7.33 |
| Cn1c(SCC(=O)Nc2ccccc2F)nnc1-c1cccnc1 | -5.35 | -5.78 | -0.11 | 100% | 92.8% | 1.01 | -1.31 |
| COc1ccc(CCNC(=O)Cc2cc(=O)[nH]c(=O)[nH]2)cc1OC | 6.42 | 3 | -0.97 | 96.7% | 97.6% | 1.35 | 1.23 |
| Cn1c(Cn2c(=O)sc3ccccc32)nnc1SCC(=O)N1CCCCCC1 | -15 | -23.5 | -0.71 | 102% | 95.2% | 2.58 | 1.04 |
| Cn1c(Cn2c(=O)sc3ccccc32)nnc1SCC(=O)N1CCc2ccccc21 | -8.97 | -4.5 | -1.09 | 86.1% | 92.6% | 2.98 | 2.79 |
